sPLA2-III inh = human group III sPLA2 inhibitors, primary screen, biochemical, QFRET, BODIPY PC-A2 liposome substrate. Group 3 secretory phospholipase A2 (Homo sapiens), Q9NZ20. QFRET BODIPY PC-A2 liposome hydrolysis, fluorescence. inhibition, % at 12.2 µM. hit rate 0.56% among 370,000. AID 743126, 2013;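 active = inhibition above mean plus 3 SD of compounds lying within the high and low control bounds, cut at about 19% in these data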;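 also: 0% = median of test compound wells and 100% = no enzyme DMSO wells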
Target sequence (Q9NZ20 whole entry, looked up): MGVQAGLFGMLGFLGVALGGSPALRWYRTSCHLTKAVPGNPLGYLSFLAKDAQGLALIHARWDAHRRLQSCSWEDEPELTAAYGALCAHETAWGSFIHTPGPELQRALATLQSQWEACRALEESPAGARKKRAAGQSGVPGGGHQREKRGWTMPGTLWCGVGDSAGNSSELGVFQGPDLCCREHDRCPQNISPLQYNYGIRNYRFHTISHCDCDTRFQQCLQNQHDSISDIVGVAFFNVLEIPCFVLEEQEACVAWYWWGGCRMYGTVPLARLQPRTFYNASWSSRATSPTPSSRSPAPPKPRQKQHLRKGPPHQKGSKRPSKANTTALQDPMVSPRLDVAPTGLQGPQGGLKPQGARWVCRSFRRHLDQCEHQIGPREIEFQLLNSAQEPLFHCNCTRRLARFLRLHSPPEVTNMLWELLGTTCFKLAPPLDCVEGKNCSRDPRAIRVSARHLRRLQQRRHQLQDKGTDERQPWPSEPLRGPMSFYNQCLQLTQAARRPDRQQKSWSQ
SR-BI DiI-HDL act = activators of SR-BI mediated DiI-HDL uptake, primary screen, ldlA[mSR-BI] CHO cells, DiI fluorescence. 3 h; 100 = double the neutral-control signal. activation, % at 12.5 µM. hit rate 0.096% among 320,000. AID 504775, 2011;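 active = mean replicate activation of at least 60% and every replicate at or above 60%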;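 also: 0% = median plate neutral-control signal and 100% = twice that signal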
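Test system: SR-BI-overexpressing, LDLR-lacking CHO cells; Medium: Ham's F12 with 0.5% BSA, HEPES 25 mM, pH 7.4; Schedule: 3 h, 37 °C; Technique: bottom-read fluorescence, 550/595 nm.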
SR-BI DiI inh = inhibitors of SR-BI mediated HDL lipid uptake, primary screen, ldlA[mSR-BI] cells, fluorescence, single point; AID 488896, 2010; Scavenger receptor class B member 1 (Mus musculus), Q61009; hit rate 0.96% among 320,000; inhibition, % at 12.5 µM; ldlA[mSR-BI] CHO cells, DiI-HDL uptake fluorescence, 3 h;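 active = mean replicate inhibition of at least 70% and a set share of replicates each scoring 70 or more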;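 also: 0% = median of neutral control wells and 100% = median of positive control wells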
Xi reactivation = activators of inactive X chromosome reactivation, primary screen, imaging, XiGFP fibroblasts, GFP high-content imaging, set 2 | AID 743238, 2013 | XiGFP mouse fibroblasts, % GFP-positive cells imaging, 3 d; cells co-treated with 5-aza-dC sensitizer; scaled so ellipticine positive control = 100% | hit rate 0.055% among 360,000 | activation, % at 7.58 µM;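 active = mean normalized replicate activation at least 10% and every replicate at or above 10%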;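 also: 0% = median of on-plate neutral control wells and 100% = ellipticine 6 µM median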
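material = 68-5-11 XiGFP fibroblast line | medium = DMEM plus 5-aza-dC sensitizer | schedule = 3 days compound exposure | benchmarks = positive control ellipticine, 6 µM final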
NSD2 HMT inh = NSD2 histone methyltransferase inhibitors, primary screen, biochemical, AlphaScreen, single concentration, set 2; NSD2 peptide methylation, 120 min; inhibition, % at 12.5 µM; Histone-lysine N-methyltransferase NSD2 (Homo sapiens), O96028; hit rate 0.54% among 310,000; in the data active = inhibition above about 50%
ARNT-TACC3 inh = disruptors of ARNT/TACC3 protein interaction, primary screen, biochemical, AlphaScreen, single concentration. Transforming acidic coiled-coil-containing protein 3 (Homo sapiens), Q9Y6A5. AlphaScreen His-ARNT PAS-B/GST-TACC3 binding, luminescence; TACC3 fragment carries E629A point mutation. inhibition, % at 9.99 µM. hit rate 0.66% among 390,000. AID 623870, 2012;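 active = mean inhibition of replicates at least 50% and at least half of replicates each reaching 50%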;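 also: 0% = complete ARNT plus TACC3 wells and 100% = ARNT alone without TACC3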
ARNT Alpha ctr-1 = AlphaScreen signal interference compounds, dose response, artefact control for ARNT-TACC3 interaction inhibitor project, biochemical, luminescence, cherry-pick; shares compounds with ARNT-TACC3 inh; His-ARNT PASB-GST AlphaScreen artifact counter-screen; AC50, µM (doses to about 68 µM), without a hit: at the top dose activity change, negative = signal decrease; hit rate 50% among 1,200; AID 651705, 2012;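 active = every separate test run was called active for a drop in luminescence, with AC50 within twice the top valid dose, actives reach about 71 µM in these data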
ARNT Alpha ctr-2 = AlphaScreen signal interference by compounds, dose response, artefact control for ARNT/TACC3 disruptor project, biochemical, dual-tagged ARNT, dry powder; AID 720564, 2013; hit rate 70% among 45; shares compounds with ARNT-TACC3 inh; Dual-tagged His-ARNT PASB-GST AlphaScreen artifact counter-screen; AC50, µM;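 active = luminescence drop, with half-maximal potency fitted within twice the sample's top valid dose, cut at about 70 µM in these data; inactive = the rest, including signal moving the wrong way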
* hit, by the source's call; [ ] = dose if it differs, or a comment. A selection: hits, their analogues and other compounds. The true share with any hit is near 2%.

COCCN=c1scc(-c2ccco2)n1/N=C/c1ccc(O)c(O)c1O was read as sPLA2-III inh 13.4, SR-BI DiI-HDL act -65.7, SR-BI DiI inh 65.7, Xi reactivation 0.0, NSD2 HMT inh 87.1*, ARNT-TACC3 inh 54.9* and ARNT Alpha ctr-1 33.5µM*.
`Cc1ccc(C(=O)Nc2nc(-c3ccccc3)cs2)o1` gave ARNT Alpha ctr-2 inactive.
For COc1ccc(OC)c(-c2cc(C(=O)N3CCN(c4ncccn4)CC3)c3ccccc3n2)c1 the results were sPLA2-III inh -7.9, SR-BI DiI inh 12.3, NSD2 HMT inh -0.4, ARNT-TACC3 inh 51.4* and ARNT Alpha ctr-1 -37.1%.
COc1ccc(S(=O)(=O)N2CCC(C(=O)N[C@@H](C)C(=O)NCc3ccc(F)cc3)CC2)cc1 was read as sPLA2-III inh -1.9, SR-BI DiI-HDL act -6.8, SR-BI DiI inh 6.8, Xi reactivation 0.1, NSD2 HMT inh -2.5 and ARNT-TACC3 inh 8.1.
Screening c1ccc(-c2nnc(-c3ccccn3)nc2NCc2ccccn2)cc1 returned ARNT Alpha ctr-1 0.703µM*.
Screening C[C@@H](C(=O)Nc1nc(-c2ccccn2)cs1)N1C(=O)C2CCCCC2C1=O (some centres not stated) returned sPLA2-III inh -8.1, SR-BI DiI-HDL act -12.4, SR-BI DiI inh 12.4, ARNT-TACC3 inh 63.2* and ARNT Alpha ctr-1 21.4µM*.
For COc1ccc(-c2nc(CN3CCC(C(=O)NC4CCCc5ccccc54)CC3)c(C)o2)cc1OC (configuration not stated) the results were sPLA2-III inh 2.5, Xi reactivation -0.1, NSD2 HMT inh -6.7, ARNT-TACC3 inh 56.3* and ARNT Alpha ctr-1 -10.4%.
Screening CC(=O)C1=C(C)Nc2ncnn2C1c1ccc(O)cc1 (configuration not stated) returned sPLA2-III inh 0.0, SR-BI DiI-HDL act 7.3, SR-BI DiI inh -7.3, Xi reactivation 0.2, NSD2 HMT inh 2.0 and ARNT-TACC3 inh 11.7.
For O=C(CSc1n[nH]c(-c2ccccn2)n1)Nc1ccccc1 the results were sPLA2-III inh -8.6, SR-BI DiI-HDL act 1.7, SR-BI DiI inh -1.7, Xi reactivation -0.1, NSD2 HMT inh -2.2, ARNT-TACC3 inh 61.6* and ARNT Alpha ctr-1 7.74µM*.
Screening O=C(NCCN1CCOCC1)c1cc(-c2ccccc2)on1 returned sPLA2-III inh -1.5, SR-BI DiI-HDL act 25.8, SR-BI DiI inh -25.8, NSD2 HMT inh -1.8, ARNT-TACC3 inh -2.1 and ARNT Alpha ctr-1 2.4%[38 µM].
`Cn1c(CSCc2ccc(F)cc2)n[nH]c1=S` gave sPLA2-III inh 17.4, SR-BI DiI-HDL act 6.2, SR-BI DiI inh -6.2, Xi reactivation 0.0, NSD2 HMT inh -1.2 and ARNT-TACC3 inh -2.3.
For COc1ccc(CCC(=O)NCCOc2ccc(C)cc2)cc1 the results were sPLA2-III inh -1.1, SR-BI DiI-HDL act -0.3, SR-BI DiI inh 0.3, Xi reactivation 0.1, NSD2 HMT inh -5.1 and ARNT-TACC3 inh -9.4.
Screening COc1cccc(NC(=O)N[C@H]2C=C[C@H](CC(=O)N3CCCCC3)O[C@@H]2CO)c1 returned Xi reactivation 0.6 and ARNT-TACC3 inh -12.0.
O=C(c1cc(-c2ccccc2)on1)N1CCCC1 was read as sPLA2-III inh -3.6, SR-BI DiI-HDL act -9.8, SR-BI DiI inh 9.8, NSD2 HMT inh -2.9 and ARNT-TACC3 inh -4.7.
`O=C(NCCCN1CCOCC1)c1cc(-c2ccccc2)on1` gave sPLA2-III inh 5.5, SR-BI DiI-HDL act 38.3, SR-BI DiI inh -38.3, NSD2 HMT inh -2.0, ARNT-TACC3 inh -0.3 and ARNT Alpha ctr-1 9.6%[38 µM].
`O=C(O)CCC(=O)NNC(=O)COc1ccc(Cl)cc1Cl` gave sPLA2-III inh 7.5, SR-BI DiI-HDL act 18.2, SR-BI DiI inh -18.2, Xi reactivation 0.0 and NSD2 HMT inh -1.1.
CCCNC(=O)N(C)C[C@@H]1Oc2cc(C#C[C@@H](C)O)ccc2S(=O)(=O)N([C@H](C)CO)C[C@@H]1C was read as Xi reactivation 0.1 and ARNT-TACC3 inh -0.8.
Screening COc1cccc(CNCc2ccc(OC)c3ccccc23)c1OC returned sPLA2-III inh -9.2, SR-BI DiI-HDL act -47.0, SR-BI DiI inh 47.0, Xi reactivation 0.1, NSD2 HMT inh 2.6 and ARNT-TACC3 inh 9.4.
Screening COc1ccc(S(=O)(=O)N(C)C[C@@H]2Oc3ccc(NS(=O)(=O)c4ccccc4)cc3C(=O)N([C@H](C)CO)C[C@H]2C)cc1 returned Xi reactivation 0.1 and ARNT-TACC3 inh 13.0.
`C[C@@H]1CCCCO[C@@H](CN(C)S(=O)(=O)c2cn(C)cn2)[C@H](C)CN([C@@H](C)CO)C(=O)c2cc(NC(=O)Nc3ccc(C(F)(F)F)cc3)ccc2O1` gave Xi reactivation -0.1 and ARNT-TACC3 inh -5.2.
Screening O=C(CN1C(=O)C2CCCCC2C1=O)Nc1nc(-c2ccccn2)cs1 (configuration not stated) returned sPLA2-III inh 1.0, SR-BI DiI-HDL act 29.7, SR-BI DiI inh -29.7, NSD2 HMT inh 6.2, ARNT-TACC3 inh 74.5* and ARNT Alpha ctr-1 51.5µM*.
`Cc1ccc(C(=O)Nc2nc(-c3ccccn3)cs2)o1` gave sPLA2-III inh 7.0, SR-BI DiI-HDL act -12.2, SR-BI DiI inh 12.2, Xi reactivation 0.3, NSD2 HMT inh 4.7, ARNT-TACC3 inh 60.5*, ARNT Alpha ctr-1 22.8µM* and ARNT Alpha ctr-2 9.86*.
c1ccc(-c2cnc(Nc3nc(-c4ccccn4)nnc3-c3ccccc3)s2)cc1 was read as ARNT Alpha ctr-1 2.59µM*.
Screening CC(C)CC(=O)Nc1ccccc1-c1nnn(CC(=O)N2CCc3ccccc3C2)n1 returned sPLA2-III inh -0.6, SR-BI DiI-HDL act -41.3, SR-BI DiI inh 41.3, NSD2 HMT inh -1.4 and ARNT-TACC3 inh -3.3.
